Data: ChEMBL document CHEMBL1811821, “Cystic fibrosis: a new target for 4-Imidazo[2,1-b]thiazole-1,4-dihydropyridines” (J Med Chem, 2011)
Active and inactive are the calls of the source. The calls are words filed in the database; no cut-off is given here.

What was measured:
[1] = Binding affinity to CFTR F508 deletion mutant expressed in forskolin-stimulated FRT cells assessed as increase in iodine influx measured as YFP quenching rate after 24 hrs by fluorescence assay; format: cell-based
How it was run: (§1)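 ΔF508-CFTR and halide-sensitive YFP coexpressed in FRT cells, held at 27 °C for 24 h for rescue, then stimulated 30–40 min with 20 μM forskolin with or without compound at 0.2, 2 and 20 μM. Fluorescence read before and after I– addition (100 mM final). Normalized decay fitted exponentially for maximal quenching rate; dose–response fitted with Hill equation for potency and maximal effect. Three independent determinations.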

[2] = test system: Cystic fibrosis transmembrane conductance regulator (Homo sapiens), P13569 [F508del]; assay: Activity at CFTR F508 deletion mutant expressed in forskolin-stimulated FRT cells assessed as maximal increase in iodine influx measured as YFP quenching rate at 0.2 uM after 24 hrs by fluorescence assay; format: cell-based; how it was run: as §1
[3] = Negative ionotropic activity against potassium-induced contraction in guinea pig left atrium assessed as decrease in developed tension; conditions: Cavia porcellus, Cardiac atrium
[4] = Negative ionotropic activity against potassium-induced contraction in guinea pig left atrium assessed as […] at 10^-4 M relative to control; format: functional; conditions: Cavia porcellus, Cardiac atrium
How it was run: (§2)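 Isolated guinea pig left atrium paced at 1 Hz. Drugs added cumulatively. Negative inotropic effect expressed as percent change from control, n = 5–6. […] Student's t-test against control at each concentration, P < 0.05. Mean ± SEM.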

[5] = Negative ionotropic activity in potassium depolarized guinea pig longitudinal smooth muscle assessed as inhibition of calcium-induced contraction; format: functional, Cavia porcellus
[6] = test system: Cystic fibrosis transmembrane conductance regulator (Homo sapiens), P13569 [F508del]; assay: Activity at CFTR F508 deletion mutant expressed in forskolin-stimulated FRT cells assessed as maximal increase in iodine influx measured as YFP quenching rate after 24 hrs by fluorescence assay; format: cell-based; how it was run: as §1
[7] = Bronchodilatory activity in guinea pig trachea assessed as inhibition of carbachol-induced contraction; format: functional, tissue-based, Cavia porcellus
Aorta [8] = assay: Vasorelaxant activity in potassium depolarized guinea pig aortic strip assessed as inhibition of calcium-induced contraction at 10^-4 M; format: functional; conditions: Cavia porcellus
How it was run: (§3)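 Guinea pig aortic strips depolarized with 80 mM K+, with cumulative drug addition. Relaxation given as mean ± SEM. […] Student's t-test against control, P < 0.05.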

[9] = Negative chronotropic activity against potassium-induced contraction in guinea pig right atrium assessed as decrease atrial rate at 10^-6 M relative to control; format: functional; conditions: Cavia porcellus, Cardiac atrium
How it was run: (§4)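 Spontaneously beating isolated guinea pig right atrium, pretreatment rate 165–190 beats/min. Drugs added cumulatively. Decrease in atrial rate expressed as percent change from control, n = 7–8. […] Control versus treated tested at each concentration by Student's t-test, P < 0.05. Mean ± SEM.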

Cavia porcellus [10] = species on record: Cavia porcellus; assay: Negative ionotropic activity in potassium depolarized guinea pig longitudinal smooth muscle assessed as inhibition of calcium-induced contraction at 10^-7 M; format: functional
[11] = Bronchodilatory activity in guinea pig trachea assessed as inhibition of carbachol-induced contraction at 10^-4 M; format: functional; conditions: Cavia porcellus
Aorta [12] = assay: Vasorelaxant activity in potassium depolarized guinea pig aortic strip assessed as inhibition of calcium-induced contraction at 10^-5 M; format: functional; conditions: Cavia porcellus; how it was run: as §3
Cavia porcellus [13] = species on record: Cavia porcellus; assay: Negative ionotropic activity in potassium depolarized guinea pig longitudinal smooth muscle assessed as inhibition of calcium-induced contraction at 10^-5 M; format: functional
[14] = Negative ionotropic activity against potassium-induced contraction in guinea pig left atrium assessed as […] at 5 X 10^-7 M relative to control; format: functional; conditions: Cavia porcellus, Cardiac atrium; how it was run: as §2
[15] = Negative chronotropic activity against potassium-induced contraction in guinea pig right atrium assessed as decrease atrial rate at 10^-5 M relative to control; format: functional; conditions: Cavia porcellus, Cardiac atrium; how it was run: as §4
[16] = test system: Cystic fibrosis transmembrane conductance regulator (Homo sapiens), P13569 [F508del]; assay: Activity at CFTR F508 deletion mutant expressed in forskolin-stimulated FRT cells assessed as maximal increase in iodine influx measured as YFP quenching rate after 24 hrs by fluorescence assay relative to nifedipine; format: cell-based; how it was run: as §1
[17] = Bronchodilatory activity in guinea pig trachea assessed as inhibition of carbachol-induced contraction at 10^-5 M; format: functional; conditions: Cavia porcellus
[18] = Ratio IC50 for nifedipine to compound for bronchodilatory activity in guinea pig trachea assessed as carbachol-induced contraction; format: functional, Cavia porcellus
[19] = Negative chronotropic activity against potassium-induced contraction in guinea pig right atrium assessed as decrease atrial rate at 5 X 10^-7 M relative to control; format: functional; conditions: Cavia porcellus, Cardiac atrium; how it was run: as §4
Cavia porcellus [20] = species on record: Cavia porcellus; assay: […] activity in potassium depolarized guinea pig longitudinal smooth muscle assessed as inhibition of calcium-induced contraction at 5 X 10^-9 M; format: functional
[21] = Negative ionotropic activity against potassium-induced contraction in guinea pig left atrium assessed as […] at 10^-7 M relative to control; format: functional; conditions: Cavia porcellus, Cardiac atrium; how it was run: as §2
[22] = Negative chronotropic activity against potassium-induced contraction in guinea pig right atrium assessed as decrease atrial rate; format: functional, tissue-based; conditions: Cavia porcellus, Cardiac atrium; how it was run: as §4
Cavia porcellus [23] = species on record: Cavia porcellus; assay: Negative ionotropic activity in potassium depolarized guinea pig longitudinal smooth muscle assessed as inhibition of calcium-induced contraction at 3 X 10^-7 M; format: functional
[24] = Negative chronotropic activity against potassium-induced contraction in guinea pig right atrium assessed as decrease atrial rate at 10^-4 M relative to control; format: functional; conditions: Cavia porcellus, Cardiac atrium; how it was run: as §4
Cavia porcellus [25] = species on record: Cavia porcellus; assay: Negative ionotropic activity in potassium depolarized guinea pig longitudinal smooth muscle assessed as inhibition of calcium-induced contraction at 10^-8 M; format: functional
Aorta [26] = assay: Vasorelaxant activity in potassium depolarized guinea pig aortic strip assessed as inhibition of calcium-induced contraction; format: functional, tissue-based; conditions: Cavia porcellus; how it was run: as §3
Aorta [27] = assay: Vasorelaxant activity in potassium depolarized guinea pig aortic strip assessed as inhibition of calcium-induced contraction at 10^-6 M; format: functional; conditions: Cavia porcellus; how it was run: as §3
[28] = Negative ionotropic activity against potassium-induced contraction in guinea pig left atrium assessed as […] at 10^-5 M relative to control; format: functional; conditions: Cavia porcellus, Cardiac atrium; how it was run: as §2
[29] = Negative chronotropic activity against potassium-induced contraction in guinea pig right atrium assessed as decrease atrial rate at 10^-7 M relative to control; format: functional; conditions: Cavia porcellus, Cardiac atrium
How it was run: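 Isolated spontaneously beating guinea pig right atrium with pretreatment heart rate of 165–190 beats/min. Compound was added cumulatively. Atrial rate decrease at the stated concentration is given as percent change from control, mean ± SEM, n = 7–8. Control versus treated values at each concentration were compared by Student's t-test at P < 0.05.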

[30] = Ratio EC50 for negative chronotropic activity against potassium-induced contraction in guinea pig right atrium to EC50 for negative […] activity against potassium-induced contraction in guinea pig left atrium; format: functional, Cavia porcellus, Cardiac atrium
[31] = Bronchodilatory activity in guinea pig trachea assessed as inhibition of carbachol-induced contraction at 10^-7 M; format: functional; conditions: Cavia porcellus
Cavia porcellus [32] = species on record: Cavia porcellus; assay: Negative ionotropic activity in potassium depolarized guinea pig longitudinal smooth muscle assessed as inhibition of calcium-induced contraction at 5 X 10^-7 M; format: functional
Aorta [33] = assay: Vasorelaxant activity in potassium depolarized guinea pig aortic strip assessed as inhibition of calcium-induced contraction at 5 X 10^-7 M; format: functional; conditions: Cavia porcellus; how it was run: as §3
[34] = Ratio EC50 for nifedipine to compound for negative […] activity against potassium-induced contraction in left atrium of guinea pig; format: functional, Cavia porcellus, Cardiac atrium
[35] = Negative ionotropic activity against potassium-induced contraction in guinea pig left atrium assessed as […] at 5 X 10^-6 M relative to control; format: functional; conditions: Cavia porcellus, Cardiac atrium; how it was run: as §2
Aorta [36] = assay: Vasorelaxant activity in potassium depolarized guinea pig aortic strip assessed as inhibition of calcium-induced contraction at 5 X 10^-5 M; format: functional; conditions: Cavia porcellus; how it was run: as §3
Cavia porcellus [37] = species on record: Cavia porcellus; assay: Negative ionotropic activity in potassium depolarized guinea pig longitudinal smooth muscle assessed as inhibition of calcium-induced contraction at 5 X 10^-5 M; format: functional
[38] = Negative ionotropic activity against potassium-induced contraction in guinea pig left atrium assessed as […] at 5 X 10^-5 M relative to control; format: functional; conditions: Cavia porcellus, Cardiac atrium; how it was run: as §2
Cavia porcellus [39] = species on record: Cavia porcellus; assay: Negative ionotropic activity in potassium depolarized guinea pig longitudinal smooth muscle assessed as inhibition of calcium-induced contraction at 10^-6 M; format: functional

Sequence of Cystic fibrosis transmembrane conductance regulator (Homo sapiens), P13569 [F508del] (P13569 as listed by the source): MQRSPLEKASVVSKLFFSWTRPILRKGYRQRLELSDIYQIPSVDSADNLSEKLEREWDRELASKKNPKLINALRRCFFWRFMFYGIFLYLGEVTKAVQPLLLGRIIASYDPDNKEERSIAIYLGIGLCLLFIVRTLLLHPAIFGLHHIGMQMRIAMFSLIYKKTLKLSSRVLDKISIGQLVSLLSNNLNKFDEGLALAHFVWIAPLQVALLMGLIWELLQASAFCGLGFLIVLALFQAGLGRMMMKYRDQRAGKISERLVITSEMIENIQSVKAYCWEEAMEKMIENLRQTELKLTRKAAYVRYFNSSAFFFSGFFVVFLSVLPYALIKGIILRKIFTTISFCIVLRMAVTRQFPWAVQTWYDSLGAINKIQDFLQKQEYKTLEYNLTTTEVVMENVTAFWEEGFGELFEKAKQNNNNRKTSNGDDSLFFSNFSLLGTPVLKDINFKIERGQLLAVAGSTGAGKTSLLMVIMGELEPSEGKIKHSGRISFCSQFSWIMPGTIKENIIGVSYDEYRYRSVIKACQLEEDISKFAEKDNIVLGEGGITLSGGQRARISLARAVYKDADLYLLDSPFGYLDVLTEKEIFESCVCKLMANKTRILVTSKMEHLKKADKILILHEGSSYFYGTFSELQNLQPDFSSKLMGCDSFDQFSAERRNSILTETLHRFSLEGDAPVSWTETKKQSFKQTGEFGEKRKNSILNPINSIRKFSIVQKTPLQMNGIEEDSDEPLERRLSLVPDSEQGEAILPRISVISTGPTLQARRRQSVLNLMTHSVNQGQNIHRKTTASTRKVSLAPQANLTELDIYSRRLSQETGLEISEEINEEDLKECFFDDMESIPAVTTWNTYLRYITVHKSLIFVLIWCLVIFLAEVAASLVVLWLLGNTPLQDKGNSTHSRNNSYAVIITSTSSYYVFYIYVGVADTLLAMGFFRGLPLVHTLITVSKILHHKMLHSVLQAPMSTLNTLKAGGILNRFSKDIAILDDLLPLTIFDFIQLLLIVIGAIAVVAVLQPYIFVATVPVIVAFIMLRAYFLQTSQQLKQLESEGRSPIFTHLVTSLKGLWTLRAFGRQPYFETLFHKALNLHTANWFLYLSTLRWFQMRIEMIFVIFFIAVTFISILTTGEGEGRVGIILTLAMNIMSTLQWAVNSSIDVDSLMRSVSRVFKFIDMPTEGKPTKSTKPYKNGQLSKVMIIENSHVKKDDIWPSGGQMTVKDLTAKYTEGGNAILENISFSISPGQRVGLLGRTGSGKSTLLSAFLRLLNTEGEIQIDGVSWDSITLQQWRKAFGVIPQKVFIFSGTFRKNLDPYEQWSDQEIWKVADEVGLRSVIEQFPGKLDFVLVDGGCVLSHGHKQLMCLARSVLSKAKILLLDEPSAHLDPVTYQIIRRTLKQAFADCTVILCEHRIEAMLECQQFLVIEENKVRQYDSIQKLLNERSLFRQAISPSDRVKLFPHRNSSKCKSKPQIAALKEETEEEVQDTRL

Row | Structure (SMILES) | Kd [1] [µM] | Activity [2] | EC50 [3] [µM] | IC50 [5] [µM] | Emax [6] [ms-1] | IC50 [7] [µM] | inhibition at 100 µM (Aorta [8]) [%] | inhibition at 10 µM [17] [%] | EC50 [22] [µM] | also measured
1 | CCOC(=O)C1=C(C)NC(C)=C(C(=O)OCC)C1c1c(C(F)(F)F)nc2sccn12 | 19.4 | inactive | 1.07 | 0.014 | 60 | 1.11 | 48 | – | – | inhibition at 100 µM [4]: 93%; inhibition at 1 µM [9]: 40%; inhibition (Cavia porcellus [10]): 90%; inhibition at 100 µM [11]: 77%
2 | C=CCOC(=O)C1=C(C)NC(C)=C(C(=O)OCC=C)C1c1ccc(C(C)(C)C)cc1 | 0.17 | – | 0.0022 | 1.85 | 56 | 0.00059 | – | 68 | – | inhibition at 10 µM (Aorta [12]): 12%; inhibition (Cavia porcellus [13]): 52%; inhibition at 0.5 µM [14]: 71%; inhibition at 10 µM [15]: 5%; Ratio [16]: 17; Ratio IC50 [18]: 163
3 | CCOC(=O)C1=C(C)NC(C)=C(C(=O)OCC)C1c1c(-c2ccc(C(F)(F)F)cc2)nc2sccn12 | 0.18 | inactive | 0.033 | 0.00088 | 42 | 0.13 | 6 | 57 | 0.15 | inhibition at 0.5 µM [19]: 64%; inhibition (Cavia porcellus [20]): 83%; inhibition at 0.1 µM [21]: 90%
4 | COC(=O)C1=C(C)NC(C)=C(C(=O)OC)C1c1c(C(F)(F)F)nc2sccn12 | 28.3 | inactive | – | 0.21 | 60 | – | – | – | – | inhibition (Cavia porcellus [23]): 70%
5 | COC(=O)C1=C(C)NC(C)=C(C(=O)OC)C1c1c(-c2ccc(OC(F)(F)F)cc2)nc2sccn12 | 3.5 | inactive | 2.33 | 0.0033 | 64 | – | – | 26 | – | inhibition at 100 µM [24]: 33%; inhibition at 100 µM [4]: 89%; inhibition (Cavia porcellus [25]): 73%; IC50 (Aorta [26]): 0.016 µM; inhibition at 1 µM (Aorta [27]): 60%
6 | COC(=O)C1=C(C)NC(C)=C(C(=O)OC)C1c1ccccc1[N+](=O)[O-] [NIFEDIPINE] | 2.9 | – | 0.26 | – | 58 | 0.096 | – | 62 | 0.039 | inhibition (Cavia porcellus [20]): 70%; inhibition at 10 µM [28]: 97%; IC50 (Aorta [26]): 0.009 µM; inhibition at 1 µM (Aorta [27]): 82%; inhibition at 0.1 µM [29]: 85%
7 | COC(=O)C1=C(C)NC(C)=C(C(=O)OC)C1c1c(-c2cccc(C(F)(F)F)c2)nc2sccn12 | 2.8 | inactive | – | 0.036 | 65 | – | – | – | – | Ratio EC50 [30]: 12; inhibition at 0.1 µM [31]: 19%; inhibition (Cavia porcellus [32]): 96%
8 | COC(=O)C1=C(C)NC(C)=C(C(=O)OC)C1c1c(-c2ccc(C(F)(F)F)cc2)nc2sccn12 | 3.2 | inactive | 0.12 | 0.0046 | 64 | 0.061 | – | 67 | – | inhibition at 0.5 µM (Aorta [33]): 36%; inhibition (Cavia porcellus [25]): 69%; Ratio EC50 [34]: 2.6; inhibition at 10 µM [28]: 96%; inhibition at 0.1 µM [29]: 33%
9 | O=c1c(-c2ccc(O)cc2)coc2cc(O)cc(O)c12 [GENISTEIN] | – | – | 0.028 | 9.95 | 61 | – | – | 14 | 44.5 | inhibition at 5 µM [35]: 71%; inhibition at 100 µM [24]: 68%; inhibition at 50 µM (Aorta [36]): 22%; inhibition (Cavia porcellus [37]): 84%
10 | C=CCOC(=O)C1=C(C)NC(C)=C(C(=O)OCC=C)C1c1c(-c2ccc(C(F)(F)F)cc2)nc2sc(C)c(C)n12 | 0.32 | inactive | 0.27 | 0.46 | 42 | – | 32 | – | 8.96 | Ratio EC50 [30]: 33; inhibition at 50 µM [38]: 93%; inhibition at 10 µM [15]: 52%; inhibition (Cavia porcellus [39]): 72%
